Series [1] can be described thus: Partition coefficient (logP). The format is physicochemical. To be noted: octanol/water. The essentials: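 Determined by RP-HPLC. log K = log[(tr − t0)/t0], with t0 the elution time of methanol. log K0 at 0% methanol was obtained by linear regression of log K versus percent methanol, using standards.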
Series [2] is described as follows: First order rate constant, k was determined in human plasma. In kind it is ADME, cell-free. The essentials: (§1)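 Incubation at 37 °C in 80% human plasma, initial 4×10^-4 M (1% methanol). Plasma samples withdrawn at various times were extracted on a C18 cartridge, and appearance of albendazole was followed by HPLC. First-order k_obs came from the slope of log % formed albendazole versus time, and t1/2 = 0.693/k_obs. Mean ± SD.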

Series [3] in a line: Half life of the at pH 5.0. The format is ADME. The essentials: (§2)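 Buffer hydrolysis at 37 °C in HCl, acetate, phosphate or borate buffers. Methanolic stock was added to preheated buffer in screw-capped tubes, giving about 4×10^-4 M final (1% methanol). Samples were taken at intervals and chromatographed immediately by HPLC. First-order k_obs came from the slope of log % formed albendazole versus time, and t1/2 = 0.693/k_obs.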

Series [4] is described as follows: Half life of the in pig liver Esterase. The format is ADME, Sus scrofa. The essentials: (§3)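 Pig liver esterase used in place of plasma, at 37 °C with initial 4×10^-4 M (1% methanol). Samples were C18-extracted over time and albendazole formation was tracked by HPLC. k_obs was taken from the slope of log % formed albendazole versus time, and t1/2 = 0.693/k_obs. Mean ± SD.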

Series [5] is described as follows: First order rate constant, k was determined at pH 5.0. In kind it is ADME. The essentials:
as §2

A short description of series [6]: First order rate constant, k was determined in pig liver Esterase. The format is ADME, tissue-based, Sus scrofa. The essentials:
as §3

A short description of series [7]: First order rate constant, k was determined at pH 7.4. The format is ADME. The essentials:
as §2

Series [8] can be described thus: Half life of the in human plasma. In kind it is ADME, cell-free. Summed up: as §1
The nature of series [9]: Half life of the at pH 7.4. In kind it is ADME. Summed up:
as §2

Series [10] in a line: First order rate constant, k was determined at pH 3. The format is ADME. Summed up:
as §2

Series [11] can be described thus: First order rate constant, k was determined at pH 4. In kind it is ADME. The essentials: as §2
A short description of series [12]: First order rate constant, k was determined at pH 5. In kind it is ADME. The essentials:
as §2

Series [13] is described as follows: First order rate constant, k was determined at pH 1. In kind it is ADME. The essentials:
as §2

Series [14] can be described thus: First order rate constant, k was determined at pH 2. The format is ADME. Summed up:
as §2

Series [15] in a line: First order rate constant, k was determined at pH 6. The format is ADME. Summed up:
as §2

The nature of series [16]: First order rate constant, k was determined at pH 8. The format is ADME. The essentials:
as §2

The nature of series [17]: First order rate constant, k was determined at pH 9. The format is ADME. Summed up: as §2

From ChEMBL document CHEMBL1134075, “Synthesis and hydrolytic stability studies of albendazole carrier prodrugs” (Bioorg Med Chem Lett, 2001) come the findings set out here.

The structures appear in SMILES notation.

As for `CCCSc1ccc2c(c1)nc(NC(=O)OC)n2C(C)=O`, the logP – broadly, the decadic logarithm of the partition coefficient of the neutral form, usually between octanol and water – in series [1] stood at 2.82.

With `CCCSc1ccc2c(c1)nc(NC(=O)OC)n2C(=O)CCC`, the logP in series [1] worked out at 3.92.

As for `CCCSc1ccc2c(c1)nc(NC(=O)OC)n2C(=O)CC`, the logP in series [1] was 3.17.

On to `CCCSc1ccc2c(c1)nc(NC(=O)OC)n2C(=O)OCC`, for which the k in series [2] is recorded as 83.29 10e-3 min-1; in series [5], 2.19 10e-3 min-1; in series [6] it was 100.14 10e-3 min-1; in series [7], 5.73 10e-3 min-1. The logP in series [1] was found to be 3.92. For the same molecule, the half-life (as a rule, how long it takes for the measured level to halve) came out at 5.27 h in series [3], 0.115 h in [4], 0.139 h in series [8] and 2.02 h in series [9].

With `CCCSc1ccc2nc(NC(=O)OC)n(C(=O)OCC)c2c1`, the k in [2] was 96.33 10e-3 min-1; in series [5], 4.21 10e-3 min-1; in series [6], 99.14 10e-3 min-1; in series [7], 5.78 10e-3 min-1. For the same molecule, the logP in series [1] amounted to 3.19. Moreover, the half-life is 2.74 h in series [3], 0.117 h in series [4], 0.12 h in series [8] and 2 h in series [9].

Take `CCCSc1ccc2c(c1)nc(NC(=O)OC)n2COC(=O)c1ccc(N)cc1.Cl`: the k is 0.0323 min⁻¹ in series [10]; 12.43 10e-3 min-1 in [2]; 0.0087 min⁻¹ in series [11]; 0.003 min⁻¹ in series [12]; 0.3203 min⁻¹ in series [13]; 3.01 10e-3 min-1 in series [5]. The k is 0.2826 min⁻¹ in [14]; 15.29 10e-3 min-1 in series [6]; 0.0036 min⁻¹ in [15]; 1.8066 min⁻¹ in series [16]; 8 min⁻¹ in series [17]. This molecule came in with a lipophilicity (logP) in [1] of 2.91. The half-life in series [3] worked out at 3.84 h; in [4], 0.755 h; in series [8], 0.929 h; in series [9], 2.05 h.

With `CCCSc1ccc2nc(NC(=O)OC)[nH]c2c1` [ALBENDAZOLE], the logP in [1] worked out at 3.07.
